Measurements: ChEMBL document CHEMBL1135783, “Selective agonists at group II metabotropic glutamate receptors: synthesis, stereochemistry, and molecular pharmacology of (S)- and (R)-2-amino-4-(4-hydroxy[1,2,5]thiadiazol-3-yl)butyric acid” (J Med Chem, 2002)

Legend:
[1] = biological target: Metabotropic glutamate receptor 5 (Rattus norvegicus, UniProt P31424); assay: Compound was evaluated for the inhibitory activity against cloned Metabotropic glutamate receptor 5
In short: (§1)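 CHO cell lines stably expressing mGluR1α, mGluR2, mGluR4a or mGluR5a, grown at 37 °C in 5% CO2 in DMEM with reduced (S)-glutamine ([…]) and 10% dialyzed fetal calf serum. Cells were seeded 2 days before assay: 1.8 × 10^6 cells/well for inositol phosphate (PI hydrolysis) or 1.0 × 10^6 for cAMP formation. Antagonist activity was tested at 1 mM unless stated otherwise.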

[2] = biological target: Metabotropic glutamate receptor 1 (Rattus norvegicus, UniProt P23385); assay: Compound was evaluated for the inhibitory activity against cloned Metabotropic glutamate receptor 1; in short: as §1
[3] = biological target: Metabotropic glutamate receptor 4 (Rattus norvegicus, UniProt P31423); assay: Compound was evaluated for the inhibitory activity against cloned Metabotropic glutamate receptor 4; in short: as §1
[4] = biological target: Metabotropic glutamate receptor 2 (Rattus norvegicus, UniProt P31421); assay: Compound was evaluated for the inhibitory activity against cloned Metabotropic glutamate receptor 2; in short: as §1
Sequence of Metabotropic glutamate receptor 2 (P31421 whole entry): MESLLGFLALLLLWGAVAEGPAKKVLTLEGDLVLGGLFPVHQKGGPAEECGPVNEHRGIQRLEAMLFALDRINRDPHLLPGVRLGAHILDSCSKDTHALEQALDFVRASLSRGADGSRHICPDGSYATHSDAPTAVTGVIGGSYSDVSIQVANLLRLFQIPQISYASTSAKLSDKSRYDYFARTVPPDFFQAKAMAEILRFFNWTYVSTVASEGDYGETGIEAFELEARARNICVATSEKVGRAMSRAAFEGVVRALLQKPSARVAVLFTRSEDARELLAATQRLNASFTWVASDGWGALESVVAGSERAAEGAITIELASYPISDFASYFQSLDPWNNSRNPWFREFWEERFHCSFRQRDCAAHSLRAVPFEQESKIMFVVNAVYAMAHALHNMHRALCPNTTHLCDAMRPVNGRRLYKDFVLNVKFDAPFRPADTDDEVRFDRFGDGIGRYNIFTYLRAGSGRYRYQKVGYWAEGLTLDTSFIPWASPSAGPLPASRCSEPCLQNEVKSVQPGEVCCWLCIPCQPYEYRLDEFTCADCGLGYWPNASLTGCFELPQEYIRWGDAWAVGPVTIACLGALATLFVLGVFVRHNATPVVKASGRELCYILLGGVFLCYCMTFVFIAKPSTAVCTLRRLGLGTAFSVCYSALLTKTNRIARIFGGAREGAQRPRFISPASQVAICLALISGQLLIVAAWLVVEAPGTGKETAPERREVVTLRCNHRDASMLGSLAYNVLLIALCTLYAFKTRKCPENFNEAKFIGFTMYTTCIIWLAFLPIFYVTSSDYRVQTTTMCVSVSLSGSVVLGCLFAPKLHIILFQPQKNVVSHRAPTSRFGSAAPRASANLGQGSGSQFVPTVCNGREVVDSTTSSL

Sequence of Metabotropic glutamate receptor 1 (P23385 whole entry): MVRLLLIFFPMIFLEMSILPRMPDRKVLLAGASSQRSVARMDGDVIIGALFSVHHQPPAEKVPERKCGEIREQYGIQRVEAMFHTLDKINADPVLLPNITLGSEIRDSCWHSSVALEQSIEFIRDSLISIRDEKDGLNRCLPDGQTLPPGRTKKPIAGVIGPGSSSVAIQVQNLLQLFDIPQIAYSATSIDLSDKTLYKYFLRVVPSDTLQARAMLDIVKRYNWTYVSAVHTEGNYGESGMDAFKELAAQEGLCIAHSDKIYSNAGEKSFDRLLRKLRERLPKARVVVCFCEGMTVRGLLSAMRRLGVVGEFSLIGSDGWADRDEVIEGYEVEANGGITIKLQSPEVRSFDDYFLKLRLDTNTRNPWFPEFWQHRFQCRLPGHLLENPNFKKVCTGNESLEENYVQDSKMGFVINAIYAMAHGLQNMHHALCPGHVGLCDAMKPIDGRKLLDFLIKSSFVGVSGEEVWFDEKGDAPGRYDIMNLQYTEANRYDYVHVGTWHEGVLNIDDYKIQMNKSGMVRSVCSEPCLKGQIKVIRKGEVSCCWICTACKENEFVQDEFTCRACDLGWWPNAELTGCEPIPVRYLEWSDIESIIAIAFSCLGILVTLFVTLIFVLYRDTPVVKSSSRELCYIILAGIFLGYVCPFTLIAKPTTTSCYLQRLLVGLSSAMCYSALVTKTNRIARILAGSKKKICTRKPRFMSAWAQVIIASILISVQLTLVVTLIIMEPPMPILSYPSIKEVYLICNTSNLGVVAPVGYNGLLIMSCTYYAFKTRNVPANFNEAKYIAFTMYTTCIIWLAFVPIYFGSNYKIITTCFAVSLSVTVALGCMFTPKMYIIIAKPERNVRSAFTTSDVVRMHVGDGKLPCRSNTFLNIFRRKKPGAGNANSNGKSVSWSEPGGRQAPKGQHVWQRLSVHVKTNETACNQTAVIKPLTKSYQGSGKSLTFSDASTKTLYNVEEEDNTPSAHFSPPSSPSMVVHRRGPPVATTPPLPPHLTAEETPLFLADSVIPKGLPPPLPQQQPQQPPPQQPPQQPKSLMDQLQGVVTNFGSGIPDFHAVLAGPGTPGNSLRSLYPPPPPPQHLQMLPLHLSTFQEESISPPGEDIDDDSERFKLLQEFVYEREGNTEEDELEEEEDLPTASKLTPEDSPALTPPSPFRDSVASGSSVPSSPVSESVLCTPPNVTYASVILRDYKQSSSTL
Sequence of Metabotropic glutamate receptor 4 (P31423 whole entry): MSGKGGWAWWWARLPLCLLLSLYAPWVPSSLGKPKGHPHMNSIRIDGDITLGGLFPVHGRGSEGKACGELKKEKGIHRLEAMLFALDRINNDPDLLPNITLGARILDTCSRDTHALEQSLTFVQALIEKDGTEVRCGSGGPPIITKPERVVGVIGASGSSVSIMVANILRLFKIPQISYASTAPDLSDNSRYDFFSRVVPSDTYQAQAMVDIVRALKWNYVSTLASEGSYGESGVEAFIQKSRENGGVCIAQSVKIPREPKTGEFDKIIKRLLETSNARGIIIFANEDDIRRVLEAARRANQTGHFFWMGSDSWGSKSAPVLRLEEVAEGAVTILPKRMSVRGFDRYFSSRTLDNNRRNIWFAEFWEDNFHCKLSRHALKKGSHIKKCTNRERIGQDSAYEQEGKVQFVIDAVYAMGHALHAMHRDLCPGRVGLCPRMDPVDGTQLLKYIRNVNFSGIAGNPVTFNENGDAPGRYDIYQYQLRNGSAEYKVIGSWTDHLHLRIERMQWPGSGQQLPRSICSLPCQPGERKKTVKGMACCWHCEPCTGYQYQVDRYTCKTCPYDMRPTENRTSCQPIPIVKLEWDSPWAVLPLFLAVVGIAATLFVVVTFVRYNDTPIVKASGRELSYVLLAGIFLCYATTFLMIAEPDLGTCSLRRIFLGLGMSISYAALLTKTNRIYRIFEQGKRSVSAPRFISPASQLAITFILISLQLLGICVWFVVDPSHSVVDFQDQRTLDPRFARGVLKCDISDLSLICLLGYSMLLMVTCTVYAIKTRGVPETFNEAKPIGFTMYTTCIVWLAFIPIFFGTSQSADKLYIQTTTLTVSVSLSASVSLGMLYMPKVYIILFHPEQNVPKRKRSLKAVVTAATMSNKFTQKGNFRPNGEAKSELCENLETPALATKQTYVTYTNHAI
Sequence of Metabotropic glutamate receptor 5 (P31424 whole entry): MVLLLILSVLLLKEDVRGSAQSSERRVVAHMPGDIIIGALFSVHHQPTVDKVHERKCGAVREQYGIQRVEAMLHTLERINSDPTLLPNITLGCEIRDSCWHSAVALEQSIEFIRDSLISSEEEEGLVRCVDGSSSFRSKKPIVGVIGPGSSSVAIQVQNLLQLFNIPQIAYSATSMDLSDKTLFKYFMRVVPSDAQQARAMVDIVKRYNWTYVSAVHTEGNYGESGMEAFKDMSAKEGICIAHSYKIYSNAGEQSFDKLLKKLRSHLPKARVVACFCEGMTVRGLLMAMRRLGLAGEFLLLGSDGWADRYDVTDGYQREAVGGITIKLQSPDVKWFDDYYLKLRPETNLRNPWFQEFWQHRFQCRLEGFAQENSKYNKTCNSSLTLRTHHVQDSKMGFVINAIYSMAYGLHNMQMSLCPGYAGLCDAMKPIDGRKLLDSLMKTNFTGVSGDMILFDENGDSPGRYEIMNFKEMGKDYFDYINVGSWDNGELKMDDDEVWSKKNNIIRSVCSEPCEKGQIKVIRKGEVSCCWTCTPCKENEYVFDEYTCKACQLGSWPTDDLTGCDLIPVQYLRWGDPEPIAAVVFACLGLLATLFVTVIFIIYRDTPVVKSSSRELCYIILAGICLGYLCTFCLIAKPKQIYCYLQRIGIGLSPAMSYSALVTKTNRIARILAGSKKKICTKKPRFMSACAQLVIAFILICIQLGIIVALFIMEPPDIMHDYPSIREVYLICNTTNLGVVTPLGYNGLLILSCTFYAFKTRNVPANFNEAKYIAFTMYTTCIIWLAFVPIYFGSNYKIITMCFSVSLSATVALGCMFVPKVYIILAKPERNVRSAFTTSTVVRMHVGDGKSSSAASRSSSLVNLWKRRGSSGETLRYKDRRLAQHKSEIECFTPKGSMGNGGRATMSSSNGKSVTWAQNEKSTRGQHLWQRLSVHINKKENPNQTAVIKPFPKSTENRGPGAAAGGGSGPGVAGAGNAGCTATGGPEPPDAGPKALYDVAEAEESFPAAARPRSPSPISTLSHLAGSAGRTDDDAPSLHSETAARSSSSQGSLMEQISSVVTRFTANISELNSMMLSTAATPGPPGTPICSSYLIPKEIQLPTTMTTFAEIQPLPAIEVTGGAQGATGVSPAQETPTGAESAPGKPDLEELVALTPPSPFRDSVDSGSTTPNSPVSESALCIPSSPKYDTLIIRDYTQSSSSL

Row | EC50 [1] | EC50 [2] | EC50 [3] | EC50 [4] | Structure (SMILES)
1 | 190 µM | > 1000 µM | > 1000 µM | – | N[C@@H](CCc1nsnc1O)C(=O)O
2 | > 1000 µM | > 1000 µM | > 1000 µM | – | N[C@H](CCc1nsnc1O)C(=O)O
3 | > 1000 µM | > 1000 µM | > 1000 µM | > 1000 µM | N[C@H](Cc1cc(=O)[nH]o1)C(=O)O
4 | 490 µM | 250 µM | > 1000 µM | > 1000 µM | N[C@@H](Cc1cc(=O)[nH]o1)C(=O)O
5 | > 1000 µM | – | – | – | N[C@@H](CCCC(=O)O)C(=O)O [(S)-2-AMINOADIPIC ACID]
6 | – | – | 12 µM | – | N[C@@H](CCC(=O)O)C(=O)O [GLUTAMIC ACID]
